Source: ChEMBL document CHEMBL1165950, “Design and synthesis of new potent anticancer pyrazoles with high FLT3 kinase inhibitory selectivity” (Bioorg Med Chem, 2010)

Assays:
Type in all cases: functional
[1] = system: HOP-92; assay: Cytotoxicity against human HOP92 cells assessed as cell growth at 10 uM after 48 hrs by sulforhodamine B assay; conditions: HOP-92, 48 h, read-out: Activity
[2] = system: HL-60(TB); assay: Cytotoxicity against human HL-60(TB) cells assessed as cell growth at 0.01 uM after 48 hrs by sulforhodamine B assay; conditions: HL-60, 48 h, read-out: Activity
Summary of the method: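 NCI 60-cell panel. Cells are grown in RPMI 1640 with 5% FBS and 2 mM L-glutamine, seeded at 5000–40,000 cells/well according to doubling time, and preincubated 24 h. Time-zero plates are TCA-fixed. Compound from DMSO stock is given at five 10-fold or 1/2-log concentrations for 48 h at 37 °C, 5% CO2. Suspension cells are fixed with 80% TCA (final 16%) and SRB-stained, with absorbance at 515 nm. Percent growth is derived from Tz, control and test readings.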

[3] = system: M14; assay: Cytotoxicity against human M14 cells assessed as cell growth at 1 uM after 48 hrs by sulforhodamine B assay; conditions: M14, 48 h, read-out: Activity
[4] = system: U-251; assay: Cytotoxicity against human U251 cells assessed as cell growth at 100 nM after 48 hrs by sulforhodamine B assay; conditions: U-251, 48 h, read-out: Activity
[5] = system: MDA-MB-435; assay: Cytotoxicity against human MDA-MB-435 cells assessed as cell growth at 1 uM after 48 hrs by sulforhodamine B assay; conditions: MDA-MB-435, 48 h, read-out: Activity
[6] = system: MDA-MB-435; assay: Cytotoxicity against human MDA-MB-435 cells assessed as cell growth at 10 uM after 48 hrs by sulforhodamine B assay; conditions: MDA-MB-435, 48 h, read-out: Activity
[7] = system: M14; assay: Cytotoxicity against human M14 cells assessed as cell growth at 10 uM; conditions: read-out: Activity
Summary of the method: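 NCI-60 screen: cells grown in RPMI 1640 with 5% FBS and 2 mM L-glutamine, plated at 5000–40,000 cells/well according to doubling time, and preincubated 24 h at 37 °C, 5% CO2. The single 10 µM dose (DMSO stock) was added, then incubated 48 h. Cells were TCA-fixed and stained with 0.4% SRB, read at 515 nm, and growth % calculated against time-zero and control plates.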

[8] = system: SNB-75; assay: Cytotoxicity against human SNB75 cells assessed as cell growth at 0.01 uM after 48 hrs by sulforhodamine B assay; conditions: SNB-75, 48 h, read-out: Activity
[9] = system: HCT-116; assay: Cytotoxicity against human HCT116 cells assessed as cell growth at 10 uM; conditions: read-out: Activity
Summary of the method: (§1)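 Single-dose NCI-60 screen at 10 µM. Cells were grown in RPMI 1640 with 5% FBS and 2 mM L-glutamine, then treated for 48 h at 37 °C. Protein was measured by SRB staining with absorbance at 515 nm. Percentage growth was recorded, and inhibition percentage was calculated as 100 minus growth percentage.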

[10] = system: MDA-MB-231; assay: Cytotoxicity against human MDA-MB-231 cells assessed as cell growth at 0.01 uM after 48 hrs by sulforhodamine B assay; conditions: MDA-MB-231, 48 h, read-out: Activity
[11] = system: CAKI-1; assay: Cytotoxicity against human Caki1 cells assessed as cell growth at 0.01 uM after 48 hrs by sulforhodamine B assay; conditions: CAKI-1, 48 h, read-out: Activity
[12] = system: IGROV-1; assay: Cytotoxicity against human IGROV1 cells assessed as cell growth at 0.01 uM after 48 hrs by sulforhodamine B assay; conditions: IGROV-1, 48 h, read-out: Activity
[13] = system: NCI-H322M; assay: Growth inhibition of human NCI-H322M cells after 48 hrs by sulforhodamine B assay; conditions: for CC50: read-out: LC50 (the source's name)
Summary of the method: (§2)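 NCI 60-cell screen, five-dose mode. Cells grown in RPMI 1640 with 5% FBS and 2 mM L-glutamine and plated at 5000-40,000 cells/well according to doubling time. After 24 h preincubation, a Tz plate was TCA-fixed. Five concentrations (10-fold or 1/2 log dilutions) were applied for 48 h at 37 °C. SRB staining read at 515 nm. IC50 taken from [(Ti-Tz)/(C-Tz)]×100 = 50.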

[14] = system: NCI-H226; assay: Cytotoxicity against human NCI-H226 cells assessed as cell growth at 100 nM after 48 hrs by sulforhodamine B assay; conditions: NCI-H226, 48 h, read-out: Activity
[15] = system: HOP-62; assay: Cytotoxicity against human HOP62 cells assessed as cell growth at 10 uM after 48 hrs by sulforhodamine B assay; conditions: HOP-62, 48 h, read-out: Activity
[16] = system: KM12; assay: Cytotoxicity against human KM12 cells assessed as cell growth at 0.001 uM after 48 hrs by sulforhodamine B assay; conditions: KM12, 48 h, read-out: Activity
[17] = system: UACC-257; assay: Cytotoxicity against human UACC257 cells assessed as cell growth at 10 uM after 48 hrs by sulforhodamine B assay; conditions: UACC-257, 48 h, read-out: Activity
[18] = system: K562; assay: Cytotoxicity against human K562 cells assessed as cell growth at 0.01 uM after 48 hrs by sulforhodamine B assay; conditions: K562, 48 h, read-out: Activity
[19] = system: Malme-3M; assay: Growth inhibition of human MALME-3M cells after 48 hrs by sulforhodamine B assay; conditions: for CC50: read-out: LC50 (the source's name); summary of the method: as §2
[20] = system: T47D; assay: Cytotoxicity against human T47D cells assessed as cell growth at 10 uM after 48 hrs by sulforhodamine B assay; conditions: read-out: Activity
[21] = system: SNB-75; assay: Cytotoxicity against human SNB75 cells assessed as cell growth at 100 nM after 48 hrs by sulforhodamine B assay; conditions: SNB-75, 48 h, read-out: Activity
[22] = system: MDA-MB-435; assay: Growth inhibition of human MDA-MB-435 cells after 48 hrs by sulforhodamine B assay; conditions: MDA-MB-435, 48 h; for CC50: read-out: LC50 (the source's name); summary of the method: as §2
[23] = system: HCT-15; assay: Growth inhibition of human HCT15 cells after 48 hrs by sulforhodamine B assay; conditions: HCT-15, 48 h; for CC50: read-out: LC50 (the source's name); summary of the method: as §2
[24] = system: DU-145; assay: Cytotoxicity against human DU145 cells assessed as cell growth at 10 uM; conditions: read-out: Activity; summary of the method: as §1
[25] = system: HOP-62; assay: Cytotoxicity against human HOP62 cells assessed as cell growth at 1 uM after 48 hrs by sulforhodamine B assay; conditions: HOP-62, 48 h, read-out: Activity
[26] = system: OVCAR-8; assay: Cytotoxicity against human OVCAR8 cells assessed as cell growth at 1 uM after 48 hrs by sulforhodamine B assay; conditions: OVCAR-8, 48 h, read-out: Activity
[27] = system: SF-539; assay: Growth inhibition of human SF539 cells after 48 hrs by sulforhodamine B assay; conditions: SF-539, 48 h; for CC50: read-out: LC50 (the source's name); summary of the method: as §2
[28] = system: K562; assay: Cytotoxicity against human K562 cells assessed as cell growth at 10 uM after 48 hrs by sulforhodamine B assay; conditions: K562, 48 h, read-out: Activity
[29] = system: UACC-62; assay: Cytotoxicity against human UACC62 cells assessed as cell growth at 10 uM after 48 hrs by sulforhodamine B assay; conditions: UACC-62, 48 h, read-out: Activity
[30] = system: NCI-H460; assay: Cytotoxicity against human NCI-H460 cells assessed as cell growth at 1 uM after 48 hrs by sulforhodamine B assay; conditions: NCI-H460, 48 h, read-out: Activity

Row | SMILES | growth at 10 µM [1] [%] | growth at 0.01 µM [2] [%] | growth at 1 µM [3] [%] | growth at 0.1 µM [4] [%] | growth at 1 µM [5] [%] | growth at 10 µM [6] [%] | growth at 10 µM [7] [%] | growth at 0.01 µM [8] [%] | growth at 10 µM [9] [%] | growth at 0.01 µM [10] [%] | growth at 0.01 µM [11] [%] | growth at 0.01 µM [12] [%] | GI50 [13] [µM] | TGI [13] [µM] | CC50 [13] [µM] | growth at 0.1 µM [14] [%] | growth at 10 µM [15] [%] | growth at 0.001 µM [16] [%] | growth at 10 µM [17] [%] | growth at 0.01 µM [18] [%] | further results
1 | COc1cc(C)cc(-c2c(-c3ccnc(-c4ccc(C(C)=O)cc4)c3)cnn2CC#N)c1 | -1 | 99 | -19 | 89 | 17 | 16 | 50.5 | 78 | 23.4 | 95 | 97 | 94 | > 100 | > 100 | > 100 | 96 | 11 | 100 | 36 | 80 | GI50 [19]: 5.82 µM; TGI [19]: > 100 µM; CC50 [19]: > 100 µM; growth at 10 µM [20]: -12%; growth at 0.1 µM [21]: 76%; GI50 [22]: 1.93 µM; TGI [22]: > 100 µM; CC50 [22]: > 100 µM; GI50 [23]: 3.14 µM; TGI [23]: > 100 µM; CC50 [23]: > 100 µM; growth at 10 µM [24]: 103%; growth at 1 µM [25]: 19%; growth at 1 µM [26]: 8%; GI50 [27]: 2.02 µM; TGI [27]: 4.66 µM; CC50 [27]: > 100 µM; growth at 10 µM [28]: 15%; growth at 10 µM [29]: 35%; growth at 1 µM [30]: -9%
2 | COc1cc(C)cc(-c2nn(CC#N)cc2-c2ccc(-c3cccc(C(C)=O)c3)nc2)c1 | -17 | 91 | -53 | 95 | -44 | -22 | 6.52 | 83 | 10.3 | 96 | 96 | 92 | 4.36 | 50.8 | > 100 | 86 | -12 | 99 | 3 | 80 | GI50 [19]: 3.76 µM; TGI [19]: 96.4 µM; CC50 [19]: > 100 µM; growth at 10 µM [20]: -29%; growth at 0.1 µM [21]: 79%; CC50 [22]: > 100 µM; GI50 [23]: 2.14 µM; TGI [23]: > 100 µM; CC50 [23]: > 100 µM; growth at 10 µM [24]: 39%; growth at 1 µM [25]: 16%; growth at 1 µM [26]: 14%; GI50 [27]: 1.73 µM; TGI [27]: 4.65 µM; CC50 [27]: > 100 µM; growth at 10 µM [28]: 9%; growth at 10 µM [29]: 25%; growth at 1 µM [30]: -27%
3 | Cc1cc(O)cc(-c2nn(CC#N)cc2-c2ccnc(-c3ccc(Oc4ccccc4)cc3)c2)c1 | -65 | 95 | -96 | 88 | -18 | -59 | 55.1 | 79 | 25.7 | 84 | 90 | 83 | 5.68 | 19.2 | 48.6 | 95 | -93 | 91 | -93 | 44 | GI50 [19]: 1.81 µM; TGI [19]: 3.58 µM; CC50 [19]: 7.12 µM; growth at 10 µM [20]: -67%; growth at 0.1 µM [21]: 78%; GI50 [22]: 2.32 µM; TGI [22]: 6.84 µM; CC50 [22]: 60.6 µM; GI50 [23]: 2.14 µM; TGI [23]: 5.38 µM; CC50 [23]: 26.1 µM; growth at 10 µM [24]: 76.7%; growth at 1 µM [25]: 60%; growth at 1 µM [26]: -30%; GI50 [27]: 3.38 µM; TGI [27]: 13.5 µM; CC50 [27]: 44 µM; growth at 10 µM [28]: -2%; growth at 10 µM [29]: -95%; growth at 1 µM [30]: -79%
